pEC50: −log10 of the molar value. Activity calls are given as the source filed them. No cut-off for these calls is given here.
Assays:
[1] = Cytotoxicity against HEL cells assessed as alteration of cell morphology by microscopic method; format: cell-based; conditions: human
Method in brief: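 MCC is the lowest compound concentration giving a microscopically visible alteration of cell morphology.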

Human coronavirus 229E = test: Antiviral activity against Human coronavirus 229E infected in HEL cells assessed as reduction in viral cytopathic effect; format: functional, organism-based
Method in brief: (§1)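 Confluent cell monolayers were infected with 100 CCID50 of virus (1 CCID50 is the dose infecting 50% of cultures) with test compound at varying concentrations (100, 20, … μM). CPE was scored once it was complete in untreated infected controls.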

[2] = Selectivity index, ratio of CC50 for HEL cells to EC50 for Varicella zoster virus Oka infected in HEL cells; format: toxicity, cell-based; conditions: human, read-out: Ratio CC50/EC50
Method in brief: (§2)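 SI is CC50 divided by EC50. CC50 comes from the 3-day HEL Coulter-counter growth assay. EC50 comes from the VZV plaque-reduction assay (20 PFU inoculum).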

Sindbis virus = test: Antiviral activity against Sindbis virus infected in African green monkey Vero cells assessed as reduction in viral cytopathic effect; format: functional, organism-based; method in brief: as §1
Coxsackievirus B4 [3] = test: Antiviral activity against Human coxsackievirus B4 infected in human HeLa cells assessed as reduction in viral cytopathic effect; format: functional, organism-based; method in brief: as §1
Human alphaherpesvirus 1 [4] = test: Antiviral activity against Human simplex virus 1 KOS infected in HEL cells assessed as reduction in viral cytopathic effect; format: functional, organism-based; conditions: Human alphaherpesvirus 1, KOS; method in brief: as §1
HEL = test: Cytostatic activity against HEL cells after 3 days by Coulter counting method; format: cell-based; conditions: human, 72 h
Method in brief: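 HEL cells were seeded at 5 × 10^3 cells/well and grown for 24 h, then given medium with graded compound concentrations. After 3 days at 37 °C, cells were counted with a Coulter counter.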

[5] = system: Human immunodeficiency virus 1; test: Antiviral activity against Human immunodeficiency virus 1 LAV1 infected in primary human PBM cells after 6 days by reverse transcriptase activity-based assay; format: functional, organism-based
Human alphaherpesvirus 3 [6] = test: Antiviral activity against thymidine kinase deficient Varicella zoster virus 07/1 infected in HEL cells assessed as reduction in viral plaque formation; format: functional, organism-based; conditions: Human alphaherpesvirus 3, 07/1, HEL
Method in brief: (§3)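 Confluent cultures were inoculated with 20 PFU of virus with compound at varying concentrations (100, 20, … μM). Plaques were counted once plaque formation was complete in untreated infected controls.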

Human alphaherpesvirus 2 = test: Antiviral activity against Human simplex virus 2 G infected in HEL cells assessed as reduction in viral cytopathic effect; format: functional, organism-based; conditions: Human alphaherpesvirus 2, strain G; method in brief: as §1
Human respirovirus 3 = test: Antiviral activity against Human parainfluenza virus 3 infected in African green monkey Vero cells assessed as reduction in viral cytopathic effect; format: functional, organism-based; method in brief: as §1
Human betaherpesvirus 5 [7] = test: Antiviral activity against Human cytomegalovirus AD169 infected in HEL cells assessed as reduction in viral cytopathic effect; format: functional, organism-based; conditions: Human betaherpesvirus 5, AD169, HEL; method in brief: as §1
Human alphaherpesvirus 3 [8] = test: Antiviral activity against Varicella zoster virus Oka infected in HEL cells assessed as reduction in viral plaque formation; format: functional, organism-based; conditions: Human alphaherpesvirus 3, strain Oka vaccine; method in brief: as §3
Influenza B virus = test: Antiviral activity against Influenza B virus infected in MDCK cells assessed as reduction in viral cytopathic effect; format: functional, organism-based
Method in brief: (§4)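 Nearly confluent MDCK cultures were infected with 100 CCID50 of virus with compound at varying concentrations (100, 20, … μM). CPE was scored when complete in untreated infected controls.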

Influenza A virus H3N2 = test: Antiviral activity against Influenza A virus H3N2 infected in MDCK cells assessed as reduction in viral cytopathic effect; format: functional, organism-based; method in brief: as §4
Human betaherpesvirus 5 [9] = test: Antiviral activity against Human cytomegalovirus Davis infected in HEL cells assessed as reduction in viral cytopathic effect; format: functional, organism-based; conditions: Human betaherpesvirus 5, Davis; method in brief: as §1
Human alphaherpesvirus 1 [10] = test: Antiviral activity against thymidine kinase deficient acyclovir-resistant Human simplex virus 1 KOS infected in HEL cells assessed as reduction in viral cytopathic effect; format: functional, organism-based; conditions: Human alphaherpesvirus 1, KOS; method in brief: as §1
Coxsackievirus B4 [11] = test: Antiviral activity against Coxsackievirus B4 infected in African green monkey Vero cells assessed as reduction in viral cytopathic effect; format: functional, organism-based; method in brief: as §1
[12] = system: Vesicular stomatitis virus; test: Antiviral activity against Vesicular stomatitis virus infected in human HeLa cells assessed as reduction in viral cytopathic effect; format: functional, organism-based; method in brief: as §1
[13] = system: Respiratory syncytial virus; test: Antiviral activity against Respiratory syncytial virus infected in human HeLa cells assessed as reduction in viral cytopathic effect; format: functional, organism-based; method in brief: as §1
[14] = system: Mammalian orthoreovirus 1; test: Antiviral activity against Reovirus-1 infected in African green monkey Vero cells assessed as reduction in viral cytopathic effect; format: functional, organism-based; method in brief: as §1
Influenza A virus = test: Antiviral activity against Influenza A virus (H1N1) infected in MDCK cells assessed as reduction in viral cytopathic effect; format: functional, organism-based; method in brief: as §4
[15] = Selectivity index, ratio of CC50 for HEL cells to EC50 for thymidine kinase deficient Varicella zoster virus 07/1 infected in HEL cells; format: toxicity, cell-based; conditions: human, read-out: Ratio CC50/EC50; method in brief: as §2
Vaccinia virus = test: Antiviral activity against Vaccinia virus infected in HEL cells assessed as reduction in viral cytopathic effect; format: functional, organism-based; conditions: Orthopoxvirus vaccinia; method in brief: as §1

| SMILES | MCC [1] [µM] | Activity (Sindbis virus) | Activity (Coxsackievirus B4 [3]) | pEC50 (Human alphaherpesvirus 1 [4]) | CC50 (HEL) [µM] | Activity [5] | pEC50 (Human alphaherpesvirus 3 [6]) | pEC50 (Human alphaherpesvirus 2) | Activity (Human respirovirus 3) | pEC50 (Human betaherpesvirus 5 [7]) | pEC50 (Human alphaherpesvirus 3 [8]) | Activity (Influenza B virus) | Activity (Influenza A virus H3N2) | pEC50 (Human betaherpesvirus 5 [9]) | pEC50 (Human alphaherpesvirus 1 [10]) | Activity (Coxsackievirus B4 [11]) | Activity [12] | Activity [13] | Activity [14] | pEC50 (Vaccinia virus) | other results |
| --- | --- | --- | --- | --- | --- | --- | --- | --- | --- | --- | --- | --- | --- | --- | --- | --- | --- | --- | --- | --- | --- |
| Cc1cn(C/C=C/C[P@](=O)(N[C@@H](C)C(=O)OCc2ccccc2)Oc2ccccc2)c(=O)[nH]c1=O | > 100 | inactive | inactive | 5.02 | ≥ 83 | inactive | 6.48 | 5.28 | inactive | 4.52 | 6.41 | inactive | inactive | 4.35 | 5.49 | inactive | inactive | inactive | inactive | < 4.00 | pEC50 (Human coronavirus 229E): 4.61; selectivity ratio [2]: ≥ 213; Activity (Influenza A virus): inactive; selectivity ratio [15]: ≥ 252 |
| Cc1cn(C/C=C/CP(=O)(OCOC(=O)C(C)C)OCOC(=O)C(C)C)c(=O)[nH]c1=O | > 200 | inactive | inactive | 5.38 | 36 | inactive | 6.35 | 5.21 | inactive | 3.99 | 5.90 | inactive | inactive | 4.08 | 5.55 | inactive | inactive | inactive | inactive | < 3.70 | selectivity ratio [2]: 29; Activity (Influenza A virus): inactive; selectivity ratio [15]: 80 |
| Cc1cn(C/C=C/CP(=O)(OCOC(=O)C(C)(C)C)OCOC(=O)C(C)(C)C)c(=O)[nH]c1=O | ≥ 100 | inactive | inactive | – | 36.4 | inactive | 6.37 | 5.19 | inactive | < 4.39 | 5.72 | inactive | inactive | < 4.39 | – | inactive | inactive | inactive | inactive | 4.51 | selectivity ratio [2]: 19; Activity (Influenza A virus): inactive; selectivity ratio [15]: 85 |
| Nc1ccn(C[C@@H](CO)OCP(=O)(O)O)c(=O)n1 [CIDOFOVIR] | > 300 | – | – | 5.19 | > 300 | – | – | 5.39 | – | – | – | – | – | – | 5.34 | – | – | – | – | 4.67 | – |
| Nc1nc2c(ncn2COCCO)c(=O)[nH]1 [ACYCLOVIR] | > 440 | – | – | 5.92 | > 440 | – | – | 6.15 | – | – | – | – | – | – | 4.03 | – | – | – | – | < 3.60 | – |
| COC(=O)[C@H](C)NP(=O)(C/C=C/Cn1cc(C)c(=O)[nH]c1=O)Oc1ccccc1 (stereo partly drawn) | > 100 | inactive | inactive | 4.23 | > 100 | inactive | 5.74 | 4.51 | inactive | ≤ 4.14 | 5.09 | inactive | inactive | ≤ 4.15 | 4.63 | inactive | inactive | inactive | inactive | < 4.00 | pEC50 (Human coronavirus 229E): < 4.00; selectivity ratio [2]: > 12; Activity (Influenza A virus): inactive; selectivity ratio [15]: > 55 |
| C[C@H](NP(=O)(C/C=C/Cn1cc(Cl)c(=O)[nH]c1=O)Oc1ccccc1)C(=O)OCc1ccccc1 (stereo partly drawn) | ≥ 100 | inactive | inactive | 4.37 | – | inactive | 4.70 | 4.40 | inactive | < 4.70 | 4.35 | inactive | inactive | < 4.70 | 4.62 | inactive | inactive | inactive | inactive | < 4.00 | pEC50 (Human coronavirus 229E): 5.05; Activity (Influenza A virus): inactive |
| Cc1cn(C/C=C/C[P@@](=O)(N[C@@H](C)C(=O)OCc2ccccc2)Oc2ccccc2)c(=O)[nH]c1=O | > 100 | inactive | inactive | 4.94 | 55 | inactive | 6.41 | 5.54 | inactive | 4.47 | 6.23 | inactive | inactive | 4.28 | 5.39 | inactive | inactive | inactive | inactive | – | pEC50 (Human coronavirus 229E): 4.22; selectivity ratio [2]: 93; Activity (Influenza A virus): inactive; selectivity ratio [15]: 141 |
| CCCCCCCCCCCCCCCOCCCOP(=O)(O)C/C=C/Cn1cc(C)c(=O)[nH]c1=O | 184 | inactive | inactive | < 4.43 | 76 | inactive | 4.69 | < 4.43 | inactive | < 4.41 | 4.71 | inactive | inactive | 4.87 | < 4.43 | inactive | inactive | inactive | inactive | < 4.43 | Activity (Influenza A virus): inactive |
| Nc1nc(O)c2ncn(COC(CO)CO)c2n1 [GANCICLOVIR] | ≥ 350 | – | – | – | > 350 | – | – | – | – | 5.25 | – | – | – | 5.39 | – | – | – | – | – | – | – |
| CCCCCCCCCCCCCCCOCCCOP(=O)(C/C=C/Cn1cc(C)c(=O)[nH]c1=O)OCOC(=O)OC(C)C (stereo not drawn) | 30 | inactive | inactive | < 3.82 | 14.7 | inactive | < 5.22 | < 3.82 | inactive | < 5.22 | < 5.22 | inactive | inactive | < 5.22 | < 3.82 | inactive | inactive | inactive | inactive | – | Activity (Influenza A virus): inactive |
| C[C@H](NP(=O)(C/C=C/Cn1cc(F)c(=O)[nH]c1=O)Oc1ccccc1)C(=O)OCc1ccccc1 (stereo partly drawn) | ≥ 100 | inactive | inactive | < 4.00 | – | inactive | < 4.00 | < 4.00 | inactive | < 4.70 | < 4.00 | inactive | inactive | < 4.70 | 4.10 | inactive | inactive | inactive | inactive | < 4.00 | pEC50 (Human coronavirus 229E): 4.35; Activity (Influenza A virus): inactive |
| O=c1[nH]c(=O)n([C@H]2C[C@H](O)[C@@H](CO)O2)cc1/C=C/Br [BRIVUDINE] | > 300 | – | – | 7.09 | > 300 | – | ≤ 4.03 | 3.77 | – | – | – | – | – | – | 3.38 | – | – | – | – | 4.97 | selectivity ratio [2]: > 21400; selectivity ratio [15]: > 3 |
